In ChEMBL document CHEMBL3124765, “Glucal-conjugated sterols as novel vascular leakage blocker: structure-activity relationship focusing on the C17-side chain” (Eur J Med Chem, 2014):
The source made the active and inactive calls. The calls are words filed in the database; no cut-off is given here.

Experiments:
Homo sapiens [1] = species: Homo sapiens; assay: Antiapoptotic activity against HREC assessed as stabilization of cortical actin ring by measuring reduction of VEGF-induced actin stress fibre formation at 10 ug/ml incubated for 60 mins prior to VEGF challenge measured after 60 mins by immunofluorescence microscopy; assay type: functional
Mus musculus [2] = assay: Inhibition of VEGF-induced retinal vascular leakage in C57BL/6 mouse diabetic retinopathy model at 10 ug/ml, […] after 24 hrs by FITC-dextran staining-based fluorescein angiography; assay type: functional, organism-based
In short: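 Eight-week-old C57BL/6 mice received an intravitreal injection of VEGF (50 ng) with or without analog ([…]) in one eye, and DMSO vehicle (same total volume, […]) in the contralateral eye. After 24 h, 40-kDa FITC-dextran (3 mg) was injected into the left ventricle and circulated 5 min. Eyes were fixed in 4% PFA and retinas flat-mounted for fluorescence microscopy.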

Mus musculus [3] = assay: Inhibition of retinal vascular leakage in C57BL/6 mouse diabetic retinopathy model at 10 ug/ml, […] after 24 hrs by FITC-dextran staining-based fluorescein angiography; assay type: functional, organism-based
In short: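 Diabetes induced in C57BL/6 mice with streptozotocin 90 mg/kg i.p. in citrate buffer pH 4.5, daily for 4 days; mice with glucose >300 mg/dl 3 days later were used. Analog ([…]) given intravitreally to one eye, DMSO to the other; n=5/group. At 24 h, leakage assessed by FITC-dextran angiography and Evans blue extraction (620 nm) normalized to retinal weight, blood dye and circulation time.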

Homo sapiens [4] = species: Homo sapiens; assay: Antiapoptotic activity against HREC after 48 hrs by MTT assay; assay type: functional
In short: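 Serum-deprived human retinal endothelial cells (passages 2–7, grown on gelatin-coated dishes in EBM-2/EGM-2 with 20% FBS) exposed to analogs for 48 h; viability read by MTT colorimetric assay. Single-point screen at 10 mg/mL; dose-response over […]. Controls were medium alone (0 h) and DMSO vehicle.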

Homo sapiens [5] = species: Homo sapiens; assay: Antiapoptotic activity against HREC at 10 ug/ml after 48 hrs by MTT assay; assay type: functional
Mus musculus [6] = assay: Inhibition of retinal vascular leakage in C57BL/6 mouse diabetic retinopathy model assessed as restoration of reduced occludin expression at 10 ug/ml, […] after 24 hrs by Western blotting analysis; assay type: functional, organism-based
Homo sapiens [7] = species: Homo sapiens; assay: Antiapoptotic activity against VEGF-treated HREC assessed as enhancement of occludin integrity at 1 to 10 ug/ml incubated for 60 mins prior to 20 ng/ml VEGF challenge measured after 60 mins by ZO-1 staining-based microscopy; assay type: functional
Homo sapiens [8] = species: Homo sapiens; assay: Antiapoptotic activity against VEGF-treated HREC assessed as enhancement of occludin integrity at 10 ug/ml incubated for 60 mins prior to 50 ng/ml VEGF challenge measured after 60 mins by ZO-1 staining-based microscopy; assay type: functional
Homo sapiens [9] = species: Homo sapiens; assay: Antiapoptotic activity against VEGF-treated HREC assessed as enhancement of occludin integrity at 10 ug/ml incubated for 60 mins prior to VEGF challenge measured after 60 mins by immunofluorescence microscopy; assay type: functional
Homo sapiens [10] = species: Homo sapiens; assay: Antiapoptotic activity against HREC assessed as reduction in VEGF-induced actin stress fibre formation at 10 to 20 ug/ml incubated for 60 mins prior to VEGF challenge measured after 60 mins by immunofluorescence microscopy; assay type: functional

SMILES | Activity (Homo sapiens [5]) | further results
CC(=O)OC[C@H]1OC(O[C@H]2CC[C@@]3(C)C(=CC[C@H]4[C@@H]5CC[C@H](/C(C)=N/OC6CCCC6)[C@@]5(C)CC[C@@H]43)C2)C=C[C@@H]1OC(C)=O (stereo partly specified) | Active | Activity (Homo sapiens [1]): Active; inhibition (Mus musculus [2]): Active; inhibition (Mus musculus [3]): Active; Activity (Homo sapiens [4]): Dose-dependent effect; inhibition (Mus musculus [6]): Active; Activity (Homo sapiens [7]): Active; Activity (Homo sapiens [8]): Active; Activity (Homo sapiens [9]): Active
CC(=O)OC[C@H]1OC(O[C@H]2CC[C@@]3(C)C(=CC[C@H]4[C@@H]5CC[C@H](/C(C)=N/OC6C=CCCC6)[C@@]5(C)CC[C@@H]43)C2)C=C[C@@H]1OC(C)=O (stereo partly specified) | Active | Activity (Homo sapiens [1]): Active; Activity (Homo sapiens [4]): Dose-dependent effect; Activity (Homo sapiens [9]): Active
CO/N=C(\C)[C@H]1CC[C@H]2[C@@H]3CC=C4C[C@@H](OC5C=C[C@H](OC(C)=O)C(COC(C)=O)O5)CC[C@]4(C)[C@H]3CC[C@]12C (single isomer, unassigned) | Active | –
CC(=O)OC[C@H]1OC(O[C@H]2CC[C@@]3(C)C(=CC[C@H]4[C@@H]5CC[C@H](/C(C)=N/O)[C@@]5(C)CC[C@@H]43)C2)C=C[C@@H]1OC(C)=O (stereo partly specified) | Active | –
CC(=O)OCC1OC(O[C@H]2CC[C@@]3(C)C(=CC[C@H]4[C@@H]5CC[C@H](/C(C)=N/OC6CCCCC6)[C@@]5(C)CC[C@@H]43)C2)C=C[C@@H]1OC(C)=O (single isomer, unassigned) | Active | –
CCCCCO/N=C(\C)[C@H]1CC[C@H]2[C@@H]3CC=C4C[C@@H](OC5C=C[C@H](OC(C)=O)C(COC(C)=O)O5)CC[C@]4(C)[C@H]3CC[C@]12C (single isomer, unassigned) | Active | –
CC(=O)OC[C@H]1OC(O[C@H]2CC[C@@]3(C)C(=CC[C@H]4[C@@H]5CC[C@H]([C@H](C)CCCC(C)C)[C@@]5(C)CC[C@@H]43)C2)C=C[C@@H]1OC(C)=O (stereo partly specified) | Active | Activity (Homo sapiens [1]): Active; Activity (Homo sapiens [7]): Active; Activity (Homo sapiens [8]): Active; Activity (Homo sapiens [9]): Active
C#CCO/N=C(\C)[C@H]1CC[C@H]2[C@@H]3CC=C4C[C@@H](OC5C=C[C@H](OC(C)=O)[C@@H](COC(C)=O)O5)CC[C@]4(C)[C@H]3CC[C@]12C (stereo partly specified) | Active | –
CC(=O)OCC1OC(O[C@H]2CC[C@@]3(C)C(=CC[C@H]4[C@@H]5CC[C@H](/C(C)=N/OC(C)C)[C@@]5(C)CC[C@@H]43)C2)C=C[C@@H]1OC(C)=O (single isomer, unassigned) | Active | –
CCCCO/N=C(\C)[C@H]1CC[C@H]2[C@@H]3CC=C4C[C@@H](OC5C=C[C@H](OC(C)=O)C(COC(C)=O)O5)CC[C@]4(C)[C@H]3CC[C@]12C (single isomer, unassigned) | Active | –
CC(=O)OC[C@H]1OC(O[C@H]2CC[C@@]3(C)C(=CC[C@H]4[C@@H]5CC[C@H](/C(C)=N/OCc6ccccc6)[C@@]5(C)CC[C@@H]43)C2)C=C[C@@H]1OC(C)=O (stereo partly specified) | Active | Activity (Homo sapiens [1]): Active; Activity (Homo sapiens [4]): Dose-dependent effect; Activity (Homo sapiens [9]): Active
C=CCO/N=C(\C)[C@H]1CC[C@H]2[C@@H]3CC=C4C[C@@H](OC5C=C[C@H](OC(C)=O)C(COC(C)=O)O5)CC[C@]4(C)[C@H]3CC[C@]12C (single isomer, unassigned) | Active | –
C=C(CCC=C(C)C)[C@H]1CC[C@]2(C)[C@@H]1[C@H](O)C[C@@H]1[C@@]3(C)CC[C@H](O[C@@H]4O[C@H](CO)[C@@H](O)[C@H](O)[C@H]4O[C@@H]4O[C@H](CO)[C@@H](O)[C@H](O)[C@H]4O)C(C)(C)[C@@H]3CC[C@]12C | Active | –
C/C(=C\CCC(C)C)[C@H]1CC[C@H]2[C@@H]3CC=C4C[C@@H](OC5CCCCO5)CC[C@]4(C)[C@H]3CC[C@]12C (stereo partly specified) | Active | –
CC(=O)OC[C@H]1OC(O[C@H]2CC[C@@]3(C)C(=CC[C@H]4[C@@H]5CC[C@H](/C(C)=N/OCC(C)C)[C@@]5(C)CC[C@@H]43)C2)C=C[C@@H]1OC(C)=O (stereo partly specified) | Active | –
CC(=O)OC[C@H]1OC(O[C@H]2CC[C@@]3(C)C(=CC[C@H]4[C@@H]5CC[C@H](/C(C)=N/OCC=C(C)C)[C@@]5(C)CC[C@@H]43)C2)C=C[C@@H]1OC(C)=O (stereo partly specified) | Active | –
CC(=O)OC[C@H]1OC(O[C@H]2CC[C@@]3(C)C(=CC[C@H]4[C@@H]5CC[C@H]([C@@](C)(O)CCCC(C)C)[C@@]5(C)CC[C@@H]43)C2)C=C[C@@H]1OC(C)=O (stereo partly specified) | – | Activity (Homo sapiens [10]): Active
CCO/N=C(\C)[C@H]1CC[C@H]2[C@@H]3CC=C4C[C@@H](OC5C=C[C@H](OC(C)=O)C(COC(C)=O)O5)CC[C@]4(C)[C@H]3CC[C@]12C (single isomer, unassigned) | Active | –
CC(=O)OC[C@H]1OC(O[C@H]2CC[C@@]3(C)C(=CC[C@H]4[C@@H]5CC[C@H](/C(C)=N/OCCC(C)C)[C@@]5(C)CC[C@@H]43)C2)C=C[C@@H]1OC(C)=O (stereo partly specified) | Active | –
CC(=O)OC[C@H]1OC(O[C@H]2CC[C@@]3(C)C(=CC[C@H]4[C@@H]5CC[C@H](/C(C)=N/OCc6cccnc6)[C@@]5(C)CC[C@@H]43)C2)C=C[C@@H]1OC(C)=O (stereo partly specified) | inactive | –
CC(C)=CCC[C@](C)(O)[C@H]1CC[C@]2(C)[C@@H]1[C@H](O)C[C@@H]1[C@@]3(C)CC[C@H](O[C@@H]4O[C@H](CO)[C@@H](O)[C@H](O)[C@H]4O[C@@H]4O[C@H](CO)[C@@H](O)[C@H](O)[C@H]4O)C(C)(C)[C@@H]3CC[C@]12C | Active | –
CC(=O)OC[C@H]1OC(O[C@H]2CC[C@@]3(C)C(=CC[C@H]4[C@@H]5CC[C@H](/C(C)=C/CCC(C)C)[C@@]5(C)CC[C@@H]43)C2)C=C[C@@H]1OC(C)=O (stereo partly specified) | Active | Activity (Homo sapiens [10]): Active
